Paper PMC4779681 (Journal of immunology (Baltimore, Md. : 1950), 2016)

What was measured:
[1] = test system: OT-I T cells; assay: OT-I primary effector and memory populations after LM-OVA APL infection; assay type: in vivo, mouse; conditions: for Memory OT-I cells (frequency/number) in pooled secondary lymphoid organs: LM-N4 OVA or LM-V4 OVA infection, week 4-5 post infection, Thy1.1 enrichment; for CD45RB^hi frequency, primary effectors: OT-I in blood, day 7 post LM infection; for CD45RB^hi frequency, memory cells: OT-I in secondary lymphoid tissue, 4 weeks post LM infection; for IL-2 expression by primary effectors: day 7 primary effectors; for Memory phenotype markers CD44, CD127, CD69, Granzyme B: memory OT-I cells primed by LM-OVA APL
Method in brief: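 OT-I donor cells (1.0 × 10⁴, Thy1.1⁺, in PBS) given i.v. to CD45.1⁺ male hosts; 10⁴ CFU LM-OVA APL i.p. 24 h later. Day 7: blood with RBC lysis, gated CD8⁺CD44^hiThy1.1⁺. Week 4 (day 28–35): spleen plus pooled LNs, anti-Thy1.1 PE/anti-PE bead enrichment. Cytokines by intracellular staining after 5 h at 37 C with 1 μM N4 OVA peptide plus GolgiPlug. Counts by counting beads.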

[2] = test system: OT-I T cells; assay type: in vivo, mouse; conditions: vs N4 OVA primed
Method in brief: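 Memory mice, OT-I-transferred and LM-infected, received full-thickness tail and ear skin grafts expressing N4 OVA on the dorsal thorax 5 weeks post infection. Draining LN OT-I cells were counted with counting beads on day 5 post graft. Fold expansion was taken from day 0 to day 5.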

[3] = test system: OT-I T cells; assay: Secondary effectors after N4 OVA peptide footpad rechallenge; assay type: in vivo, mouse; conditions: for CD45RB^hi frequency, secondary effectors: N4 OVA peptide 10 μg per hind foot pad, draining popliteal LN, 5 days later; for CD62L^lo frequency, CD45RB^lo vs CD45RB^hi fraction: CD45RB^lo vs respective CD45RB^hi population
[4] = test system: OT-I T cells; assay: In vitro OVA APL OT-I stimulation; assay type: cell-based, mouse; conditions: for hnRNPLL expression: OT-I cells primed with peptide 3 days in vitro (0.1 μM)
[5] = test system: OT-I T cells; conditions: between N4 and V4 OVA; cited from earlier work
[6] = test system: OT-I T cells; assay: Sorted Q4 OVA primed OT-I cells transferred and rechallenged with N4 OVA peptide; assay type: in vivo, mouse; conditions: N4 OVA peptide rechallenge in naïve congenic hosts, day 5, p=0.0012
Method in brief: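 OT-I splenocytes (3×10⁶) were primed for 3 days with 0.1 μM Q4 OVA peptide, 0.1 μg/mL anti-CD28 and 10 ng/mL IL-2. Dead cells were removed, then cells were cultured overnight in 10 ng/mL IL-15. Live CD8⁺CD44^hiThy1.1⁺ cells were sorted into CD45RB^hi/lo, transferred to naïve congenic hosts and rechallenged with N4 OVA peptide. CD45RB was assessed 5 days later; 2–3 independent experiments.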

Sequence	Memory OT-I cells (frequency/number) in pooled secondary lymphoid organs [1]	CD45RB^hi frequency, primary effectors [1] [%]	CD45RB^hi frequency, memory cells [1] [%]	IL-2 expression by primary effectors [1]	Memory phenotype markers CD44, CD127, CD69, Granzyme B [1]	CD45RB^hi frequency, secondary effectors [3] [%]	CD62L^lo frequency, CD45RB^lo vs CD45RB^hi fraction ([3]; secondary effectors)	hnRNPLL expression [4]	further results
SIIVFEKL [V4 OVA]	1.3×10^3±5.3×10^2	68.7±3.6	79.3±3.4	similarly low levels of IL-2	high levels of CD44 and CD127, and low levels of CD69 and Granzyme B	19.6±1.96	greater frequency	not induced	Fold lower frequency of CD8^+ OT-I effectors in blood vs N4 OVA priming ([1]; day 7 post LM infection (10^4 CFU i.p.), 10^4 OT-I transferred): ~ 80 fold; Fold lower frequency of memory OT-I cells vs N4 OVA priming ([1]; secondary lymphoid organs, memory, LM infection): 61 fold; Fold expansion of memory cells post graft ([2]; day 0 to day 5 post N4 OVA skin graft): greater fold expansion; Number of OT-I cells recovered in draining lymph nodes ([2]; day 5 post N4 OVA skin graft): fewer; PD-1 expression in CD45RB^lo fraction ([3]; secondary effectors): significantly upregulated; IL-2Rβ (CD122) expression ([3]; secondary effectors, CD45RB^lo vs CD45RB^hi): significantly lower; CD62L^lo frequency within CD45RB^lo population ([3]; secondary effectors, V4 OVA vs N4 OVA primed CD45RB^lo): slightly smaller frequency; IFN-γ^+ or TNF^+ frequency, CD45RB^lo vs CD45RB^hi ([3]; secondary effectors, high affinity rechallenge): did not possess greater frequencies; Loss of CD45RB^hi cells relative to resting memory ([3]; secondary effectors, vs N4 OVA primed): significantly greater; IL-2Rα (CD25) expression, CD45RB^lo cells ([3]; vs CD45RB^hi cells and N4 OVA primed CD45RB^lo cells): significantly higher levels; Range in relative functional avidity [5]: 680 fold
SIINFEKL [N4 OVA]	8.0×10^4±3.3×10^4	48.9±2.2	54.7±6.76	similarly low levels of IL-2	high levels of CD44 and CD127, and low levels of CD69 and Granzyme B	30.2±3.39	greater frequency	increased	Nur77 and CD69 expression, CD45RB^hi vs CD45RB^lo cells ([4]; V4 OVA Tm cells restimulated 5 h with N4 OVA or OVA APL, 0.1 μM): significantly greater in CD45RB^hi cells
SIIQFEKL [Q4 OVA]	–	–	–	–	–	–	–	–	Proliferation of sorted CD45RB^hi vs CD45RB^lo cells [6]: proliferated to a significantly greater number
